Results taken from ChEMBL document CHEMBL1649387, “Synthesis and evaluation of quinonoid compounds against tumor cell lines” (Eur J Med Chem, 2011).
Calls of active or inactive are those of the source. No cut-off for these calls is given here.

Legend:
MDA-MB-435 [1] = test: Induction of lipid peroxidation in human MDA-MB-435 cells assessed as increase in TBARS formation at 5 uM after 24 hrs; type: functional, cell-based
Procedure, shortened: (§1)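 Cells treated 24 h, with or without 24 h pretreatment with 5 mM NAC. Cells lysed with Tris-HCl (15 mM, 1 h) and heated with TCA/HCl/thiobarbituric acid for 15 min at 100 °C, then centrifuged. TBARS read at 532 nm against hydrolyzed 1,1,3,3-tetramethoxypropane standard and normalized to protein.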

HL-60 [2] = test: Induction of lipid peroxidation in human HL60 cells assessed as increase in TBARS formation at 5 uM after 24 hrs in presence of […]; type: functional, cell-based; procedure, shortened: as §1
HL-60 [3] = test: DNA damage index, DNA damage in human HL60 cells to DNA damage in human HL60 cells with FPG/ENDO3 DNA repair enzymes; type: functional
Procedure, shortened: (§2)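 Cells treated 12 h, then alkaline comet slides washed in enzyme buffer (40 mM HEPES, 100 mM KCl, 0.5 mM Na2EDTA, 0.2 mg/mL BSA, pH 8.0). Slides then incubated with FPG (30 min, 37 °C) or ENDOIII (45 min, 37 °C). Enzyme-sensitive sites = total breaks minus buffer-only breaks. 100 cells scored per group. NAC pretreatment 5 mM. Mean ± S.E.M. of three experiments.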

HL-60 [4] = test: DNA damage index, DNA damage in human HL60 cells to DNA damage in human HL60 cells with FPG/ENDO3 DNA repair enzymes in presence of […]; type: functional; procedure, shortened: as §2
MDA-MB-435 [5] = test: DNA damage index, DNA damage in human MDA-MB-435 cells to DNA damage in human HL60 cells with FPG/ENDO3 DNA repair enzymes; type: functional; procedure, shortened: as §2
MDA-MB-435 [6] = test: DNA damage index, DNA damage in human MDA-MB-435 cells to DNA damage in human HL60 cells with FPG/ENDO3 DNA repair enzymes in presence of […]; type: functional; procedure, shortened: as §2
HCT-8 [7] = test: DNA damage index, DNA damage in human HCT8 cells to DNA damage in human HL60 cells with FPG/ENDO3 DNA repair enzymes; type: functional; procedure, shortened: as §2
HCT-8 [8] = test: DNA damage index, DNA damage in human HCT8 cells to DNA damage in human HL60 cells with FPG/ENDO3 DNA repair enzymes in presence of […]; type: functional; procedure, shortened: as §2
SF-295 [9] = test: DNA damage index, DNA damage in human SF295 cells to DNA damage in human HL60 cells with FPG/ENDO3 DNA repair enzymes; type: functional; procedure, shortened: as §2
SF-295 [10] = test: DNA damage index, DNA damage in human SF295 cells to DNA damage in human HL60 cells with FPG/ENDO3 DNA repair enzymes in presence of […]; type: functional; procedure, shortened: as §2
PBMC = test: Cytotoxicity against human PBMC cells after 72 hrs by Alamar Blue assay; type: cell-based
HL-60 [11] = test: Induction of lipid peroxidation in human HL60 cells assessed as increase in TBARS formation at 5 uM after 24 hrs; type: functional, cell-based; procedure, shortened: as §1
HCT-8 [12] = test: Induction of lipid peroxidation in human HCT8 cells assessed as increase in TBARS formation at 5 uM after 24 hrs; type: functional, cell-based; procedure, shortened: as §1
SF-295 [13] = test: Induction of lipid peroxidation in human SF295 cells assessed as increase in TBARS formation at 5 uM after 24 hrs; type: functional, cell-based; procedure, shortened: as §1
MDA-MB-435 [14] = test: Induction of lipid peroxidation in human MDA-MB-435 cells assessed as increase in TBARS formation at 5 uM after 24 hrs in presence of […]; type: functional, cell-based; procedure, shortened: as §1
HCT-8 [15] = test: Induction of lipid peroxidation in human HCT8 cells assessed as increase in TBARS formation at 5 uM after 24 hrs in presence of […]; type: functional, cell-based; procedure, shortened: as §1
SF-295 [16] = test: Induction of lipid peroxidation in human SF295 cells assessed as increase in TBARS formation at 5 uM after 24 hrs in presence of […]; type: functional, cell-based; procedure, shortened: as §1
MDA-MB-435 [17] = test: Induction of apoptosis in human MDA-MB-435 cells assessed as cell viability at 5 uM after 24 hrs by trypan blue exclusion assay in presence of […]; type: functional, cell-based
Procedure, shortened: (§3)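 Cells incubated 24 h, with or without 24 h pretreatment with 5 mM NAC. Viability determined by trypan blue dye exclusion.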

HL-60 [18] = test: Induction of apoptosis in human HL60 cells assessed as cell viability at 5 uM after 24 hrs by trypan blue exclusion assay in presence of […]; type: functional, cell-based; procedure, shortened: as §3
HCT-8 [19] = test: Induction of apoptosis in human HCT8 cells assessed as cell viability at 5 uM after 24 hrs by trypan blue exclusion assay; type: functional, cell-based; procedure, shortened: as §3
SF-295 [20] = test: Induction of apoptosis in human SF295 cells assessed as cell viability at 5 uM after 24 hrs by trypan blue exclusion assay; type: functional, cell-based; procedure, shortened: as §3
HL-60 [21] = test: Induction of apoptosis in human HL60 cells assessed as cell viability at 5 uM after 24 hrs by trypan blue exclusion assay; type: functional, cell-based; procedure, shortened: as §3
MDA-MB-435 [22] = test: Induction of apoptosis in human MDA-MB-435 cells assessed as cell viability at 5 uM after 24 hrs by trypan blue exclusion assay; type: functional, cell-based; procedure, shortened: as §3
HL-60 [23] = test: Cytotoxicity against human HL60 cells after 72 hrs by MTT assay; type: functional, cell-based; settings: HL-60, 72 h
MDA-MB-435 [24] = test: Cytotoxicity against human MDA-MB-435 cells after 72 hrs by MTT assay; type: functional, cell-based; settings: MDA-MB-435, 72 h
HCT-8 [25] = test: Cytotoxicity against human HCT8 cells after 72 hrs by MTT assay; type: functional, cell-based; settings: HCT-8, 72 h
SF-295 [26] = test: Cytotoxicity against human SF295 cells after 72 hrs by MTT assay; type: functional, cell-based; settings: SF-295, 72 h
HCT-8 [27] = test: Induction of apoptosis in human HCT8 cells assessed as cell viability at 5 uM after 24 hrs by trypan blue exclusion assay in presence of […]; type: functional, cell-based; procedure, shortened: as §3
SF-295 [28] = test: Induction of apoptosis in human SF295 cells assessed as cell viability at 5 uM after 24 hrs by trypan blue exclusion assay in presence of […]; type: functional, cell-based; procedure, shortened: as §3
HL-60 [29] = test: Genotoxicity in human HL60 cells assessed as DNA strand breaks at 5 uM after 24 hrs by comet assay; type: functional, cell-based
Procedure, shortened: (§4)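 Cells treated 24 h, with or without 24 h pretreatment with 5 mM NAC. Cells embedded in 0.75% low-melt agarose and lysed (pH 10.0, 4 °C, ≥1 h). DNA unwound 20 min in 300 mM NaOH/1 mM EDTA (pH >13), then electrophoresed 20 min at 0.86 V/cm and stained with ethidium bromide. 100 cells scored visually into classes 0–4 to give damage index.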

MDA-MB-435 [30] = test: Genotoxicity in human MDA-MB-435 cells assessed as DNA strand breaks at 5 uM after 24 hrs by comet assay; type: functional, cell-based; procedure, shortened: as §4
HCT-8 [31] = test: Genotoxicity in human HCT8 cells assessed as DNA strand breaks at 5 uM after 24 hrs by comet assay; type: functional, cell-based; procedure, shortened: as §4
SF-295 [32] = test: Genotoxicity in human SF295 cells assessed as DNA strand breaks at 5 uM after 24 hrs by comet assay; type: functional, cell-based; procedure, shortened: as §4
HL-60 [33] = test: Genotoxicity in human HL60 cells assessed as DNA strand breaks at 5 uM after 24 hrs by comet assay in presence of […]; type: functional, cell-based; procedure, shortened: as §4
MDA-MB-435 [34] = test: Genotoxicity in human MDA-MB-435 cells assessed as DNA strand breaks at 5 uM after 24 hrs by comet assay in presence of […]; type: functional, cell-based; procedure, shortened: as §4
HCT-8 [35] = test: Genotoxicity in human HCT8 cells assessed as DNA strand breaks at 5 uM after 24 hrs by comet assay in presence of […]; type: functional, cell-based; procedure, shortened: as §4
SF-295 [36] = test: Genotoxicity in human SF295 cells assessed as DNA strand breaks at 5 uM after 24 hrs by comet assay in presence of […]; type: functional, cell-based; procedure, shortened: as §4

Row | Structure (SMILES) | Activity (MDA-MB-435 [1]) | Activity (HL-60 [2]) | Ratio (HL-60 [3]) | Ratio (HL-60 [4]) | Ratio (MDA-MB-435 [5]) | Ratio (MDA-MB-435 [6]) | Ratio (HCT-8 [7]) | Ratio (HCT-8 [8]) | Ratio (SF-295 [9]) | Ratio (SF-295 [10]) | IC50 (PBMC) | Activity (HL-60 [11]) | Activity (HCT-8 [12]) | Activity (SF-295 [13]) | Activity (MDA-MB-435 [14]) | Activity (HCT-8 [15]) | Activity (SF-295 [16]) | Activity (MDA-MB-435 [17]) | Activity (HL-60 [18]) | Activity (HCT-8 [19]) | also measured
1 | CC1(C)CCC2=C(O1)c1ccccc1C(=O)C2=O [LAPACHONE] | Active | inactive | 61.36 | 8.33 | 83.17 | 5.16 | 72.41 | 11.41 | 58.75 | 8.72 | > 20600 nM | Active | Active | Active | inactive | inactive | inactive | – | – | – | –
2 | CC1(C)OC2=C(C(=O)C(=O)c3ccccc32)[C@H](n2cc(-c3ccccc3)nn2)[C@H]1Br | Active | inactive | – | – | – | – | – | – | – | – | – | Active | Active | Active | inactive | inactive | inactive | inactive | inactive | Active | Activity (SF-295 [20]): Active; Activity (HL-60 [21]): Active; Activity (MDA-MB-435 [22]): Active; IC50 (HL-60 [23]): 1010 nM; IC50 (MDA-MB-435 [24]): 1220 nM; IC50 (HCT-8 [25]): 1370 nM; IC50 (SF-295 [26]): 1550 nM; Activity (HCT-8 [27]): inactive; Activity (SF-295 [28]): inactive; Activity (HL-60 [29]): Active; Activity (MDA-MB-435 [30]): Active; Activity (HCT-8 [31]): Active; Activity (SF-295 [32]): Active; Activity (HL-60 [33]): inactive; Activity (MDA-MB-435 [34]): inactive; Activity (HCT-8 [35]): inactive; Activity (SF-295 [36]): inactive
3 | CC1(C)OC2=C(C(=O)C(=O)c3ccccc32)[C@H](n2cc(-c3ccc(F)cc3)nn2)[C@H]1Br | Active | inactive | – | – | – | – | – | – | – | – | 3370 nM | Active | Active | Active | inactive | inactive | inactive | inactive | inactive | Active | Activity (SF-295 [20]): Active; Activity (HL-60 [21]): Active; Activity (MDA-MB-435 [22]): Active; IC50 (HL-60 [23]): 1200 nM; IC50 (MDA-MB-435 [24]): 1200 nM; IC50 (HCT-8 [25]): 2260 nM; IC50 (SF-295 [26]): 1760 nM; Activity (HCT-8 [27]): inactive; Activity (SF-295 [28]): inactive; Activity (HL-60 [29]): Active; Activity (MDA-MB-435 [30]): Active; Activity (HCT-8 [31]): Active; Activity (SF-295 [32]): Active; Activity (HL-60 [33]): inactive; Activity (MDA-MB-435 [34]): inactive; Activity (HCT-8 [35]): inactive; Activity (SF-295 [36]): inactive
4 | CC1(C)CC2=C(O1)c1ccccc1C(=O)C2=O [NOR-BETA-LAPACHONE] | Active | inactive | 67.19 | 12.36 | 78.52 | 7.49 | 63.25 | 10.48 | 63.81 | 9.18 | > 21900 nM | Active | Active | Active | inactive | inactive | inactive | – | – | – | –
